# Assay outcomes (PubChem)
# Most compounds without a hit are left out; they make up all but 2.3% or so of the library.
# F508del corr: F508del CFTR correction, initial screen, CFBE line, single point. CFBE cells, YFP halide quenching; stimulated with forskolin plus potentiator P3; % fluorescence drop versus neutral controls. activity (quench increase), % at 7.58 µM. 350,000 compounds, 0.36% hits. AID 720511, 2013;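 active = mean added fluorescence quench of at least 8% versus neutral control, with both replicates also reaching 8%; inconclusive = only one of the mean or replicate conditions met; inactive = mean below 8% and not both replicates reaching 8%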;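 note: cells transiently co-express mutant CFTR-F508del with the halide-sensitive YFP; corrector assay measuring rescue of mutant channel to the surface after 24 h compound exposure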
# FN deposit inh: inhibitors of fibronectin matrix deposition, primary screen, AH1F cells, Alexa488-fibronectin fluorescence, plate reader; AH1F fibroblasts, overnight; inhibition, % at 12.6 µM; 350,000 compounds, 0.086% hits;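 active = mean inhibition across replicates of 30% or more, regardless of how many single replicates reach that level; inconclusive = mean under 30% yet at least half of replicates reach 30%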;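 note: positive control wells lacked labelled fibronectin entirely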
#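 Material: AH1F fibroblast monolayer depositing Alexa488-labelled fibronectin into matrix | Input: 10000 AH1F cells/well | Medium: DMEM plus 2% serum, read in PBS | Reagent: Alexa488-fibronectin, 24 nM final in well | Compound dosing: One dose per compound, pinned | Schedule: 1 h adhesion, overnight exposure | Measured by: Fluorescence at 485 nm excitation, 525 nm emission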
# PGC1a acetyl inh: inhibitors of PGC1a acetylation signal, primary screen, cell-based, U2OS, AlphaScreen, inhibitor mode; AID 651687, 2012; AlphaScreen anti-acetyl-lysine; with virally co-expressed GCN5 acetyltransferase; inhibition, % at 15.6 µM; 350,000 compounds, 0.17% hits;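 active = every replicate shows inhibition of at least 40%; inconclusive = mean inhibition at least 40% but some replicate below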;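 note: 0% = neutral control wells and 100% = positive control wells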
# EWS-Fli inh: EWS/Fli-driven NR0B1 reporter inhibitors, primary screen, A673 cells, NR0B1 luciferase, luminescence, MLPCN library; viability-normalised; inhibition, % at 12.6 µM; 350,000 compounds, 0.67% hits; AID 651661, 2012;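 active = mean inhibition of at least 50% after viability correction, with every replicate also passing that limit; inconclusive = mean reaches 50% but only one of two replicates passes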;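 note: firefly luciferase signal divided by Alamar Blue viability fluorescence both relative to DMSO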
# PAX8 inh HTS: inhibitors of PAX8-driven TPO luciferase reporter, primary screen, RMG-I cells, single concentration; SteadyGlo, 24 h; inhibition, % at 12.6 µM; 360,000 compounds, 1.2% hits; AID 652154, 2013;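 active = mean replicate inhibition at least 60% with every replicate also reaching 60%; inconclusive = only one of the two criteria is met; inactive = mean below 60% and not all replicates reaching 60%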;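 note: luciferase light reporting Pax8 driven TPO promoter activity; plate controls were median of neutral control wells for no effect and mitoxantrone controls for full effect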
# HIV Env fusion: inhibitors of HIV-1 Env-driven cell-cell fusion, primary screen, HeLa-JRFL effector, CEM21 target cells, luciferase | inhibition, % at 12.3 µM | 360,000 compounds, 1.1% hits | AID 651610, 2012;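 active = mean replicate inhibition score of at least 50 and every replicate individually at or above 50; inconclusive = only one of the two criteria met; inactive = mean below 50 and not all replicates reaching 50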;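 note: 0% = plate neutral controls and 100% = maraviroc near 300 nM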
# The depositor's hits bear a star; u = inconclusive; x = not tested or not shown; ! = not confirmed by another sample; [ ] = remark or other dose.
SMILES,F508del corr,FN deposit inh,PGC1a acetyl inh,EWS-Fli inh,PAX8 inh HTS,HIV Env fusion
C(=C\c1ccc(C2[C@H]3CNC[C@@H]2N3Cc2cncnc2)cc1)/c1ccccc1 (stereo partly specified),2.2,-10.2,5.0,1.0,4.6,x
CNC[C@H]1Oc2cc(C#CCN(C)C)ccc2S(=O)(=O)N([C@@H](C)CO)C[C@@H]1C,1.9,2.1,7.9,-3.8,x,-21.4[16.7 µM]
O=C(c1ccccc1F)N1CC[C@@H]2[C@H]1c1cc(C#Cc3ccccc3F)ccc1N[C@@H]2CO,1.5,-6.3,-1.1,-6.0,-13.9,x
COc1ccccc1S(=O)(=O)N(C)C[C@@H]1Oc2cc(C#CCC3CCCC3)ccc2S(=O)(=O)N([C@@H](C)CO)C[C@@H]1C,2.9,1.9,-4.7,9.7,75.9*,38.3[16.7 µM]
CC(=O)C1=C(C)N(Cc2ccc(Br)cc2)C(=S)NC1c1cccc(Br)c1 (stereo unspecified),-2.3,10.2,x,1.3,15.9,u
C[C@H]1CN([C@@H](C)CO)C(=O)c2cc(C#CCC3CCCC3)cnc2O[C@@H]1CN(C)S(=O)(=O)c1cccs1,-0.5,x,-5.3,6.5,67.0*,18.0[16.7 µM]
O=C(C[C@@H]1C[C@H]2c3cc(NC(=O)C4CCC4)ccc3O[C@H]2[C@H](CO)O1)NCc1ccc2c(c1)OCO2,1.2,-8.6,25.8,0.2,17.8,5.7[16.7 µM]
COc1ccccc1NC(=O)N[C@@H]1CC[C@@H](CCNS(=O)(=O)c2ccc(C)cc2)O[C@@H]1CO,-1.2,x,x,-6.7,-2.0,x
C[C@@H]1CN([C@@H](C)CO)C(=O)c2c(c3ccccc3n2C)-c2ccccc2CO[C@H]1CN(C)S(=O)(=O)c1cccc(F)c1,0.4,6.7,-33.9,1.1,86.8*,51.5[16.7 µM]
Cc1ccc(S(=O)(=O)n2cc(C=O)c3ccccc32)cc1,0.5,5.6,6.5,6.1,21.4,7.7
N#C[C@H]1[C@@H](c2ccc(C#CC3CCCCC3)cc2)[C@@H](CO)N1C(=O)Cc1ccccn1,-0.7,x,-5.9,-16.5,61.4*,3.2[16.7 µM]
C[C@@H]1CN([C@@H](C)CO)C(=O)Cc2cc(NC(=O)Cc3cn(C)c4ccccc34)ccc2O[C@@H]1CN(C)S(=O)(=O)c1cccs1,3.3,-23.4,0.8,4.8,-4.1,-31.5[16.7 µM]
C[C@@H]1CN([C@@H](C)CO)C(=O)Cc2cc(NS(C)(=O)=O)ccc2O[C@H]1CN(C)S(=O)(=O)c1ccccc1,-3.1,-15.5,1.7,2.5,15.1,-9.5[16.7 µM]
CC1(C(=O)NCc2ccco2)Cc2c(-c3ccccc3)ccnc2O1 (stereo unspecified),7.0,-4.9,-33.8,59.4*,10.1,-16.7
Cc1ccc(S(=O)(=O)NCc2ccccc2)cc1C(=O)N1CC(C)CC(C)C1 (stereo unspecified),8.3*,-5.3,2.3,4.0,6.7,25.1
C[C@@H]1CCCCO[C@@H](CN(C)Cc2ccc(C(F)(F)F)cc2)[C@@H](C)CN([C@H](C)CO)C(=O)c2cc(NC(=O)Nc3ccc(F)cc3)ccc2O1,-0.8,-14.8,11.4,3.1,18.9,-19.2[16.7 µM]
CC(C)NC(=O)NC(=O)COC(=O)c1ccc(OC(F)(F)F)cc1,x,-1.8,12.5,x,13.1,1.8
C[C@H](CO)N1C[C@H](C)[C@H](CN(C)S(=O)(=O)c2cccs2)Oc2ccc(NC(=O)Cc3cn(C)c4ccccc34)cc2CC1=O,2.1,1.2,4.7,-1.7,-13.8,95.6*[16.7 µM]
Cc1cc(-n2c(SCC(=O)Nc3ccc(F)c(F)c3)nc3n[nH]c(C)c3c2=N)ccc1Cl,0.3,-5.4,-2.0,14.3,76.6*,34.6
O=C1c2ccccc2C(=O)N1Cc1cnc(N2CCN(c3ccccc3)CC2)s1,11.0*,-7.7,x,35.5,17.1,-49.7
COc1ccc(NC(=O)Nc2ccc3c(c2)CC(=O)N([C@H](C)CO)C[C@H](C)[C@H](CN(C)Cc2ccc(Oc4ccccc4)cc2)O3)cc1,-2.9,x,-8.4,17.9,21.0,22.1[16.7 µM]
COc1cccc(-c2ccc([C@@H]3[C@@H](CO)N4C(=O)CN(C(=O)CN5CCOCC5)C[C@H]34)cc2)c1,4.5,x,-7.2,3.6,-6.5,x
O=C(Nc1ccccc1)N1CCc2scc[n+]2-c2ccccc21,-1.7,-1.1,x,3.7,111.7*,x
O=C(CCS(=O)(=O)c1ccccc1)Nc1ncc([N+](=O)[O-])s1,-0.1,7.0,-3.6,-9.1,78.2*,12.1
COc1ccccc1C#Cc1ccc([C@H]2[C@@H](C#N)N(C(=O)C3CC3)[C@H]2CO)cc1,1.0,4.5,-2.3,-26.0,66.4*,x
SMILES,F508del corr,FN deposit inh,PGC1a acetyl inh,EWS-Fli inh,PAX8 inh HTS,HIV Env fusion
CC(C)NC(=O)N(C)C[C@H]1Oc2cc(C#Cc3cccc(F)c3)ccc2S(=O)(=O)N([C@H](C)CO)C[C@H]1C,-0.9,-3.3,10.3,-4.8,x,15.6[16.7 µM]
CCOCC(=O)NC1CCc2cc(OC(=O)COCC)c(OC)c(OC)c2-c2ccc(SC)c(=O)cc21 (stereo unspecified),-1.2,x,2.1,53.0*,91.4*,-301.8
C=CCn1c(SCC(=O)c2[nH]c(C)c(C(=O)OC)c2C)nc2scc(-c3ccc(OC)c(OC)c3)c2c1=O,x,4.5,x,60.5*,7.2,2.0
CN1c2ccc(-c3cccc(C#N)c3)cc2[C@H]2[C@H](CCN2S(=O)(=O)c2ccccc2F)[C@H]1CO,0.5,6.2,13.4,22.4,102.3*,x
CCC(=O)N1C[C@@H](C)[C@H](OC)CN(C)C(=O)c2cc(NC(=O)c3cc(C)on3)ccc2OC[C@H]1C,1.0,-8.8,32.2,-7.5,x,x
O=C(c1cccc(F)c1)N1CCCCN2[C@H](C1)[C@@H](c1ccc(-c3ccc(F)cc3)cc1)[C@@H]2CO,0.3,x,3.1,-12.7,65.1*,x
CCCc1cn(CC[C@H]2CC[C@H](NS(=O)(=O)c3ccccc3Cl)[C@@H](CO)O2)nn1,-2.2,1.4,-9.0,-1.1,-2.0,9.5[16.7 µM]
CCCNC(=O)Nc1ccc2c(c1)OC[C@@H](C)N(C(=O)C1CC1)C[C@H](C)[C@@H](OC)CN(C)C2=O,1.5,-3.2,x,10.9,-8.6,x
C/C=C/c1ccc2c(c1)O[C@H](CN(C)C(=O)c1cnccn1)[C@H](C)CN([C@@H](C)CO)S2(=O)=O,-2.2,4.0,1.7,-7.4,-4.1,-6.0[16.7 µM]
CC(=O)/C(=N\Nc1ccccc1)Sc1cccc2cccnc12,x,x,1.9,x,x,x
Cn1cnc(S(=O)(=O)N2CC[C@@H]3[C@H]2c2cc(C4=CCCCC4)ccc2N[C@@H]3CO)c1,x,-1.2,x,x,x,x
CS(=O)(=O)Nc1cccc(-c2cc(NC=O)c3ncc(-c4ccc(F)cc4)n3c2)c1,-5.2,2.9,-7.8,2.6,80.7*,-0.5
CNC(=O)C1=C[C@H](c2csc3ccccc23)C[C@H](OCc2ccc(CO)cc2)O1,-1.4,x,x,-2.3,2.2,-19.8[16.7 µM]
